# STAT3 inh: STAT3 signaling inhibition; U3A cells, IL-6 STAT3-luciferase reporter, luminescence; host cell line lacks STAT1; inhibition, % at 5.5 µM; hit rate 0.89% among 190,000; AID 862;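 active = inhibition above the mean inhibition across all screened compounds plus 3 SD, cut at about 44% in these data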
# STAT3 act-1: STAT3 signaling activation; U3A cells, IL-6 STAT3-luciferase reporter, luminescence; 100% = signal with IL-6 EC80 alone; activation (% of control), % at 5.6 µM; hit rate 0.91% among 190,000;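 active = activation above the screen-wide mean of compound activation plus 3 SD, cut at about 130% in these data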
#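 Material: STAT3-luciferase reporter U3A cells; Probe or stimulus: IL-6 (33 ng/mL); Incubation: compound pre-incubation 1 h before IL-6, then 6 h stimulation at 37 °C; Technique: luminescence from STAT3-driven luciferase reporter; Evaluation: % activation versus median of IL-6-stimulated wells; Controls: IL-6-only high control.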
# PPC-1+TRAIL kill: compounds killing PPC-1 cancer cells with TRAIL present (potentiator screen, no TRAIL-free arm). AID 1443. PPC-1 cells + TRAIL, ATPLite viability luminescence. hit rate 0.41% among 220,000. cell killing (% activity), % at 4 µM or 5 µM;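 active = cell killing above 50% in the first pass at 4 µM, then a duplicate retest at 5 µM averaging 50% or more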
# STAT1 blocker: reduces IFN-gamma driven STAT1 reporter signal; NIH 3T3 STAT1-luciferase reporter, luminescence; inhibition, % at 5.5 µM; hit rate 0.35% among 200,000;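 active = inhibition above a set limit, the mean inhibition across all tested compounds plus 3 SD, cut at about 34% in these data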
# C8 TRAIL sens: caspase-8 TRAIL sensitization. NB7+C8 cells + TRAIL, ATPlite viability luminescence. inhibition (viability loss, TRAIL sensitization), % at 10 µM. hit rate 1% among 360,000. AID 624354;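 active = compounds causing at least 50% loss of cell viability in the single-dose screen, relative to plate controls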
# STAT3 act-2: confirmation of STAT3 signaling activators; U3A STAT3-luciferase reporter, IL-6 potentiation, luminescence; U3A cells lack STAT1; 100 means same as IL-6 alone; hit rate 64% among 1,200; shares compounds with STAT3 act-1; potentiation (% of control), % at 5.7 µM; AID 1267;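 active = percent activation of the STAT3 luciferase reporter above a set limit taken from the earlier primary screen, cut at about 130% in these data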
# NFkB act STAT3ct: activates NF-kappaB, counter-screen to STAT3 activators | shares compounds with STAT3 act-1 | human cells, NF-kappaB reporter activation | activation (% of control), % at 5.7 µM | hit rate 11% among 1,200; in the data active = activation above about 120%;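 also: reporter induced by TNF-alpha stimulation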
# STAT1 act: activates STAT1, counter-screen to STAT3 activators; activation (% of control), % at 5.7 µM; shares compounds with STAT3 act-1; AID 1318; hit rate 13% among 1,200; NIH 3T3 STAT1-luciferase reporter, IFN-gamma, luminescence;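 active = activation above the solvent-only control well mean plus 3 SD, set per screening run, cut at about 120% in these data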
# Numbers stand for hits; i = inactive; nt = no result shown. Most compounds without a hit are left out; they make up all but 1.8% or so of the library.
SMILES,STAT3 inh,STAT3 act-1,PPC-1+TRAIL kill,STAT1 blocker,C8 TRAIL sens,STAT3 act-2,NFkB act STAT3ct,STAT1 act
COc1ccc(-c2nnc(Nc3nc4c(OC)cccc4s3)o2)cc1,i,159,i,i,i,137,i,i
Cn1nc(C(=O)NNC(=O)CCc2ccccc2Cl)c2ccccc2c1=O,nt,nt,nt,nt,i,nt,nt,nt
O=S(=O)(Nc1nc2ccccc2nc1N1CCc2ccccc2C1)c1ccc(Cl)cc1,i,136,i,i,i,i,i,i
CC(OC(=O)c1snc(C(=O)NC2CCCCC2)c1N)C(=O)NC(C)(C)C (stereo not given),i,i,i,i,i,nt,nt,nt
Cc1cccc(C)c1OCc1cc(C(=O)NCc2cn(C)nc2C)no1,nt,nt,nt,nt,i,nt,nt,nt
COc1ccc(C(=O)Nc2ccc(-c3cn4ccsc4n3)cc2)cc1S(=O)(=O)N1CCOCC1,i,i,i,i,i,nt,nt,nt
COc1ccc(S(=O)(=O)Nc2nc3ccccc3s2)cc1OC,i,154,i,i,i,142,i,i
COc1ccc(OC)c(Nc2nc(-c3cccs3)cs2)c1,i,147,i,i,i,i,i,i
COc1ccc(S(=O)(=O)N2CCC(CN3C(=O)c4cccc5cccc(c45)C3=O)CC2)cc1,i,152,i,i,i,135,i,123
COc1cc(C2SCC(=O)N2c2nnc(C34CC5CC(CC(C5)C3)C4)s2)cc(OC)c1OC (stereo not given),i,165,i,i,i,142,i,i
Cc1cccc(C)c1-n1nnnc1C(c1ccnc2ccccc12)N1CCN(C/C=C/c2ccccc2)CC1 (stereo not given),nt,nt,nt,nt,i,nt,nt,nt
COc1cccc(NC(=O)Nc2cc(C(=O)NC(C)C)ccc2N2CC3CC(C2)c2cccc(=O)n2C3)c1 (stereo not given),nt,nt,nt,nt,i,nt,nt,nt
O=C(NC1CCCC1)C(c1ccco1)N1CCC(O)(c2ccc(Cl)cc2)CC1 (stereo not given),nt,nt,nt,nt,i,nt,nt,nt
O=[N+]([O-])c1cccc(C(=Nc2ccc(Cl)cc2)NO)c1,i,148,i,i,i,139,i,i
CCc1noc(C)c1C(=O)NNC(=O)c1ccccc1F,nt,nt,nt,nt,i,nt,nt,nt
CCOC(=O)C1CCN(C(=O)C2CCN(S(=O)(=O)c3cc(Cl)ccc3OCC)CC2)CC1,nt,nt,nt,nt,i,nt,nt,nt
COc1cc2cc(/C=C/C(=O)c3ccco3)c(Cl)nc2cc1OC,i,138.9,i,i,i,i,i,i
CCN(CC)c1ccc(NC(=O)c2cc(Cl)ccc2OC)cc1,i,162,i,i,i,151,i,i
CCOC(=O)c1cnn(-c2ncnc3sc(C)c(C)c23)c1N,i,149.2,i,i,i,143.1,i,i
Cc1cccc2c1NC(=O)/C2=C\C(=O)c1cccs1,i,147,i,i,i,136,i,i
COc1cccc(C2CC(c3cccs3)=NN2S(C)(=O)=O)c1 (stereo not given),i,i,i,i,i,nt,nt,nt
O=C(Nc1ccccc1O)c1ccc(Cl)cc1,i,152,i,i,i,141,i,i
Brc1ccccc1C1=Nn2c(nnc2-c2ccccc2)SC1,i,136.7,i,i,i,140.3,i,i
CC1=NN(c2ccc(Br)cc2)C(=O)/C1=C/c1cccs1,i,181.0,i,i,i,155.4,i,i
Cc1ccc(O)c(-c2cc(-c3ccccc3F)[nH]n2)c1,i,160,i,i,i,148,i,i
SMILES,STAT3 inh,STAT3 act-1,PPC-1+TRAIL kill,STAT1 blocker,C8 TRAIL sens,STAT3 act-2,NFkB act STAT3ct,STAT1 act
O=c1oc2ccccc2c(Nc2cc3ccccc3cc2O)c1[N+](=O)[O-],i,141,i,i,i,171,i,i
CC(C)Cn1c(SCC(=O)O)nnc1-c1cccc(S(=O)(=O)N2CCOCC2)c1,nt,nt,nt,nt,i,nt,nt,nt
Cc1cc(N/N=C/c2c[nH]c3ccccc23)c2ccccc2n1,i,148,i,i,i,141,i,i
Cc1ccc(S(=O)(=O)Nc2ccccc2-c2nc3ccccc3[nH]c2=O)cc1,nt,nt,nt,nt,i,nt,nt,nt
Cc1ccc(OCC(=O)Nc2ccc3c4c(cccc24)CC3)c(C)c1,i,i,i,i,i,nt,nt,nt
COCc1ccc(CN2CCc3c([nH]c4ccccc34)C2C(C)(C)C)o1 (stereo not given),i,140,i,i,i,141,i,i
COc1ccc(OC)c(NC(=O)c2cc3ccccc3o2)c1,i,136,i,i,i,i,i,i
COc1ccc(C)cc1NC(=O)Nc1ccc(Br)cn1,i,144,i,i,i,i,i,i
Cc1csc(-c2cc(C(=O)NCc3ccc(F)cc3)n[nH]2)c1,nt,nt,nt,nt,i,nt,nt,nt
CSc1nnc2c3ccccc3c3ccccc3c2n1,i,162,i,i,i,147,i,i
Cc1nc2c(n1C1CCCCC1)C(=O)c1ccccc1C2=O,i,170,i,i,i,137,i,i
Cc1ccc(S(=O)(=O)N2CCCCC2)cc1C(=O)Nc1ccc2cn[nH]c2c1,i,151,i,i,i,135,i,i
COc1ccc(C2c3[nH]c4ccccc4c3CCN2C(=O)c2ccc(=O)n(C)n2)c(F)c1 (stereo not given),i,148.4,i,i,i,153.5,i,i
Cc1ccc(-n2c(N)c(-c3nc4ccccc4n3C)sc2=S)cc1,i,183,i,i,i,176,i,i
CN(C)S(=O)(=O)N1CCN(S(=O)(=O)c2ccc(F)cc2)CC1,i,i,i,i,i,nt,nt,nt
CCCNC(=O)C1(C)CCCN(Cc2cccc3ccccc23)C1 (stereo not given),nt,nt,nt,nt,i,nt,nt,nt
Cc1cccc(C2c3[nH]c4ccccc4c3CCN2C(=O)Cc2nc(-c3ccccc3)n[nH]2)n1 (stereo not given),i,i,i,i,i,nt,nt,nt
CC(C)SCC(=O)Nc1ncc2c(n1)-c1ccccc1CC2,i,i,i,i,i,nt,nt,nt
Clc1ccc2nc(C3CCCCC3)c(Cc3ccccc3)n2c1,nt,nt,nt,nt,i,nt,nt,nt
O=C(CSc1nc2ccccc2[nH]1)N=Nc1c(O)[nH]c2ccccc12,i,145,i,i,i,142,i,i
CN1CCN(NC(=O)Nc2ccc(Br)cc2Cl)CC1,nt,nt,nt,nt,i,nt,nt,nt
CC1=C(C#N)C(c2ccccc2O)C(C#N)=C(C)N1,i,142.6,i,i,i,150.7,i,i
CCSc1nc(N)nc2c1ncn2C1OC(CO)C(O)C1O (stereo not given),nt,nt,nt,nt,i,nt,nt,nt
CC1CCCCN1C(=O)COC(=O)c1cc(Cl)c2c(c1)OCO2 (stereo not given),nt,nt,nt,nt,i,nt,nt,nt
N/C(=N\OC(=O)c1ccccc1[N+](=O)[O-])c1ccccn1,i,i,nt,i,i,nt,nt,nt
COc1ccc(OC)c2c1sc(=NC(=O)c1ccco1)n2C,i,166,i,i,i,139,i,i
CCc1ccc2nc(NC(=O)Cn3cnc4ccccc4c3=O)sc2c1,i,i,i,i,i,nt,nt,nt
